Substrate in data set [1]: NC(=O)c1cc(N2CC2)c([N+](=O)[O-])cc1[N+](=O)[O-]
As to the kind of experiment: (§1) Substrate activity at Escherichia coli nitroreductase nfsB assessed as Kcat using NADH as cofactor at […] in Tris-Cl buffer at pH 7.5 by spectrophotometric method.

Substrate in data set [2]: CS(=O)(=O)OCCN(CCBr)c1c(C(=O)NCCO)cc([N+](=O)[O-])cc1[N+](=O)[O-]
The data set is described as §1.

Substrate in data set [3]: NC(=O)c1cc(N(CCCl)CCCl)c([N+](=O)[O-])cc1[N+](=O)[O-]
The description is as §1.

Substrate in data set [4]: NC(=O)c1cc(N2CC2)c([N+](=O)[O-])cc1[N+](=O)[O-]
Description: (§2) Substrate activity at Escherichia coli nitroreductase nfsB assessed as Km using NADH as cofactor in Tris-Cl buffer at pH 7.5 by spectrophotometric method. The class given is ADME.

Substrate in data set [5]: CS(=O)(=O)OCCN(CCBr)c1c(C(=O)NCCO)cc([N+](=O)[O-])cc1[N+](=O)[O-]
Described as §2. The class given is ADME.

Substrate in data set [6]: NC(=O)c1cc(N2CC2)c([N+](=O)[O-])cc1[N+](=O)[O-]
Description: (§3) Substrate activity at Staphylococcus saprophyticus nitroreductase assessed as Km using NADPH as cofactor in presence of Tris-Cl buffer at pH 7.5 by spectrophotometric method. The class given is ADME. In a few lines: (§4)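 Michaelis–Menten parameters for recombinant Ssap-NtrB were measured spectrophotometrically at 25 °C in 25 mM Tris-Cl buffer pH 7.5 containing 5% DMSO as cosolvent.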

Substrate in data set [7]: CCN(C(C)=O)c1cc([N+](=O)[O-])cc([N+](=O)[O-])c1
Described as §3. It is filed as ADME. In short, it runs like this:
as §4

B1: Oxygen-insensitive NAD(P)H nitroreductase (Escherichia coli K-12), P38489 (protein)
chain: MDIISVALKRHSTKAFDASKKLTPEQAEQIKTLLQYSPSSTNSQPWHFIVASTEEGKARVAKSAAGNYVFNERKMLDASHVVVFCAKTAMDDVWLKLVVDQEDADGRFATPEAKAANDKGRKFFADMHRKDLHDDAEWMAKQVYLNVGNFLLGVAALGLDAVPIEGFDAAILDAEFGLKEKGYTSLVVVPVGHHSVEDFNATLPKSRLPQNITLTEV
For B1, the catalytic constant (kcat) was found to be 62 s⁻¹ in data set [1], 60 s⁻¹ in data set [2] and 26.4 s⁻¹ in data set [3].

B2: Oxygen-insensitive NAD(P)H nitroreductase (Escherichia coli K-12) (protein)
chain: B1 chain
Consider B2, for which, in data set [4], the Km was 11 mM and the specificity constant (kcat/Km) worked out at 5600 M⁻¹ s⁻¹. Also, in data set [5], the Michaelis constant (Km) is 4.5 mM and the kcat/Km came to 13000 M⁻¹ s⁻¹.

B3: Putative nitroreductase (Staphylococcus saprophyticus subsp. saprophyticus ATCC 15305 = NCTC 7292) (protein)
chain: MINNNFEEILMNRKSVKVFDEQVKIPKAEMDEMIKKATTAPSSVNMQPWRFLVVESDEGKDTLRPLIRFNTRQNDSSAAMVVIFGDMKSQTNAEEIYGNAVKHDLMPEEVKQEMLKKVIPLYDNAPKEQMNDIVKIDSSLAAMQFMLVAKAHGYDTNPIGGFESDQIADAFGIDSERYVPVLIVAIGKAKNPAHGSYRLPTETVTKYV
As to B3, in data set [6], the Michaelis constant (Km) was 1070 µM, the kcat was determined as 2.26 s⁻¹ and the kcat/Km was determined as 2120 M⁻¹ s⁻¹. Also, the Km in data set [7] turned out to be 96.9 µM.
